Source: ChEMBL document CHEMBL1138845, “Design of non-nucleoside inhibitors of HIV-1 reverse transcriptase with improved drug resistance properties. 2” (J Med Chem, 2004)

What was measured:
[1] = tested on: Human immunodeficiency virus 1; test: Inhibitory concentration against wild type human immunodeficiency virus type 1 was determined by recombinant virus assay; type: functional, organism-based
Method in brief: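 Isogenic recombinant HIV-1 carrying wild-type RT, tested in parallel with a panel of NNRTI-resistant RT mutants built on the same background; activity reported as IC50.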

[2] = tested on: HeLa; test: Inhibitory concentration against human immunodeficiency virus type 1 (with K103N/G190A resistant mutation) was determined in HeLa-CD4 MAGI assay; type: functional, cell-based
Method in brief: (§1)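 Tested against a panel of recombinant, isogenic HIV-1 viruses, wild type and NNRTI-resistant strains carrying engineered single or double RT mutations. The readout was IC50.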

[3] = tested on: HeLa; test: Inhibitory concentration against human immunodeficiency virus type 1 (with V108I resistant mutation) was determined in HeLa-CD4 MAGI assay; type: functional, cell-based; method in brief: as §1
[4] = tested on: HeLa; test: Inhibitory concentration against human immunodeficiency virus type 1 (with Y188C resistant mutation) was determined in HeLa-CD4 MAGI assay; type: functional, cell-based; method in brief: as §1
[5] = tested on: MT4; test: Ratio of cytotoxic concentration to that of inhibitory concentration as selectivity index was determined by MT-4 assay; type: functional, Homo sapiens
Method in brief: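 Index is the IC50 in uninfected MT4 cells divided by the antiviral IC50 in MT4 cells infected with wild-type HIV-1 or the nevirapine-resistant strain carrying RT mutation Y181C.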

[6] = tested on: MT4; test: Inhibitory concentration against nevirapine resistant strain (with Y181C mutation in HIV-1 RT gene) of human immunodeficiency virus type 1 was determined by MT-4 assay; type: functional, cell-based
[7] = tested on: HeLa; test: Inhibitory concentration against human immunodeficiency virus type 1 (with V106A resistant mutation) was determined in HeLa-CD4 MAGI assay; type: functional, cell-based; method in brief: as §1
[8] = tested on: HeLa; test: Inhibitory concentration against human immunodeficiency virus type 1 (with K103N/V108I resistant mutation) was determined in HeLa-CD4 MAGI assay; type: functional, cell-based; method in brief: as §1
[9] = tested on: HeLa; test: Inhibitory concentration against human immunodeficiency virus type 1 (with K103N/Y181C resistant mutation) was determined in HeLa-CD4 MAGI assay; type: functional, cell-based; method in brief: as §1
[10] = tested on: HeLa; test: Inhibitory concentration against human immunodeficiency virus type 1 (with K103N resistant mutation) was determined in HeLa-CD4 MAGI assay; type: functional, cell-based; method in brief: as §1
[11] = tested on: HeLa; test: Inhibitory concentration against human immunodeficiency virus type 1 (with V108I/Y181C resistant mutation) was determined in HeLa-CD4 MAGI assay; type: functional, cell-based; method in brief: as §1
[12] = tested on: HeLa; test: Inhibitory concentration against human immunodeficiency virus type 1 (with V106A/Y181C resistant mutation) was determined in HeLa-CD4 MAGI assay; type: functional, cell-based; method in brief: as §1
[13] = tested on: HeLa; test: Inhibitory concentration against human immunodeficiency virus type 1 (with G190A resistant mutation) was determined in HeLa-CD4 MAGI assay; type: functional, cell-based; method in brief: as §1
[14] = tested on: HeLa; test: Inhibitory concentration against human immunodeficiency virus type 1 (with Y181C resistant mutation) was determined in HeLa-CD4 MAGI assay; type: functional, cell-based; method in brief: as §1
[15] = tested on: MT4; test: Inhibitory concentration against wild type human immunodeficiency virus type 1 was determined by MT-4 assay; type: functional, cell-based

Row | Compound | IC50 [1] | IC50 [2] | IC50 [3] | IC50 [4] | Ratio [5] | IC50 [6] | IC50 [7] | IC50 [8] | IC50 [9] | IC50 [10] | IC50 [11] | IC50 [12] | IC50 [13] | IC50 [14] | IC50 [15]
1 | CCCc1c(OC2CCCCC2)c2cc(Cl)ccc2[nH]c1=O | 32 nM | 1000 nM | 180 nM | 12 nM | >5000 | 760 nM | 980 nM | ~2000 nM | > 2000 nM | > 2000 nM | 900 nM | 1100 nM | 54 nM | 470 nM | 58 nM
2 | CC(C)c1c(O)nc2ccc(Cl)cc2c1OC#CC1CC1 | 16 nM | 52 nM | 36 nM | 18 nM | >8000 | 31 nM | 57 nM | 1200 nM | 620 nM | 320 nM | 120 nM | 120 nM | 3 nM | 39 nM | 24 nM
3 | CCCc1c(O)nc2ccc(Cl)cc2c1OC#CC1CC1 | 38 nM | 300 nM | 60 nM | 70 nM | >8000 | 120 nM | 220 nM | 1400 nM | 1800 nM | > 2000 nM | 230 nM | 120 nM | 15 nM | 92 nM | 109 nM
4 | CCCc1c(O)nc2ccc(F)cc2c1OC#CC1CC1 | 66 nM | 490 nM | 160 nM | 290 nM | >8000 | 81 nM | 440 nM | > 2000 nM | 1400 nM | > 2000 nM | 370 nM | 380 nM | 21 nM | 1 nM | 72 nM
5 | CCc1c(O)nc2ccc(F)cc2c1OCC1CCC1 | 89 nM | 1100 nM | 250 nM | 130 nM | >8000 | 230 nM | 1700 nM | > 2000 nM | > 2000 nM | 270 nM | 870 nM | > 2000 nM | 110 nM | 390 nM | 39 nM
6 | CCC(C)C#COc1c(C(C)C)c(O)nc2ccc(F)cc12 (stereo not given) | 28 nM | 230 nM | 110 nM | 21 nM | >6500 | 32 nM | 420 nM | > 2000 nM | 640 nM | 540 nM | 140 nM | 130 nM | 21 nM | 84 nM | 17 nM
7 | CC(C)c1c(OC2CCCCC2)c2cc(Cl)ccc2[nH]c1=O | 38 nM | 190 nM | 110 nM | 12 nM | >40000 | 360 nM | 1100 nM | > 2000 nM | > 2000 nM | 170 nM | ~800 nM | 430 nM | 27 nM | 1400 nM | 23 nM
8 | CCCc1c(O)nc2ccc(F)cc2c1OCC1CCC1 | 63 nM | > 2000 nM | 290 nM | 60 nM | >8000 | 190 nM | 1700 nM | > 2000 nM | > 2000 nM | 1800 nM | 560 nM | 1700 nM | 46 nM | 240 nM | 69 nM
9 | CCCc1c(O)nc2ccc(Cl)cc2c1OC1CCC1 | 300 nM | > 2000 nM | 690 nM | 290 nM | >8000 | 2500 nM | > 2000 nM | > 2000 nM | > 2000 nM | > 2000 nM | > 2000 nM | > 2000 nM | 220 nM | 1700 nM | 470 nM
10 | CCCc1c(O)nc2ccc(Cl)cc2c1OCC1CCCCC1 | 1200 nM | > 2000 nM | > 2000 nM | 23 nM | >40000 | 1300 nM | > 2000 nM | > 2000 nM | > 2000 nM | > 2000 nM | 1000 nM | > 2000 nM | 260 nM | 690 nM | 5100 nM
11 | Cc1c(O)nc2ccc(F)cc2c1OCC1CCC1 | 610 nM | > 2000 nM | 1700 nM | 840 nM | >8000 | 3900 nM | > 2000 nM | > 2000 nM | > 2000 nM | > 2000 nM | > 2000 nM | > 2000 nM | 250 nM | > 2000 nM | 990 nM
12 | CCc1c(O)nc2ccc(F)cc2c1OC#CC1CC1 | 25 nM | 68 nM | 60 nM | 100 nM | >8000 | 15 nM | 340 nM | 240 nM | 300 nM | 420 nM | 130 nM | 230 nM | 6 nM | 24 nM | 25 nM
13 | CCCc1c(O)nc2ccc(C#N)cc2c1OC1CCCC1 | 65 nM | > 2000 nM | 240 nM | 52 nM | >40000 | 2000 nM | 1300 nM | > 2000 nM | > 2000 nM | > 2000 nM | > 2000 nM | > 2000 nM | 1 nM | 1700 nM | 120 nM
14 | CCCc1c(O)nc2ccc(Cl)cc2c1OCC1CC1 | 120 nM | > 2000 nM | 200 nM | 89 nM | >40000 | 8300 nM | 630 nM | > 2000 nM | > 2000 nM | > 2000 nM | 1700 nM | > 2000 nM | 49 nM | 210 nM | 1100 nM
